One assay deals with A549. The experiment in a line: Cytotoxicity against human A549 cells after 72 hrs by MTT assay. The format is functional, cell-based. In outline: (§1)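 Cells were grown in MEM with 10% FBS. About 4 × 10³ cells per well were seeded and held 24 h at 37 °C in 5% CO₂, then exposed to compound at the indicated final concentrations for 72 h. MTT was added at 5 µg/mL final for 4 h at 37 °C, and formazan was dissolved in DMSO. Absorbance was read at 492 nm against 630 nm reference. Each compound was tested three times per line, and IC₅₀ values were averaged.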
A general note: Tetrazolium assays rely on reduction of a dye to a coloured formazan, in cell work by metabolically active cells.

The nature of assay [1]: Cytotoxicity against human PC3 cells after 72 hrs by MTT assay. The format is functional, cell-based, PC-3. The procedure, abridged:
as §1

The next assay concerns MCF7. Nature of the assay: Cytotoxicity against human MCF7 cells after 72 hrs by MTT assay. The format is functional, cell-based. In outline: as §1
The subject of a further assay is HeLa. Nature of the assay: Cytotoxicity against human HeLa cells after 72 hrs by MTT assay. The format is functional, cell-based. The procedure, abridged:
as §1

A short description of assay [2]: Cytotoxicity against human NSCLC cells. The format is functional, cell-based.
The target in assay [3] is Vascular endothelial growth factor receptor 2 (Homo sapiens, UniProt P35968). Nature of the assay: Inhibition of VEGFR2 (unknown origin) using FAM-labeled peptide as substrate preincubated for 10 mins followed by addition of substrate by mobility shift assay. In outline:
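Mobility-shift kinase assay. Compounds were serially diluted in 100% DMSO and combined with enzyme for 10 min at room temperature. FAM-labeled peptide plus ATP was then added and incubated at 28 °C. The reaction was stopped with EDTA-containing buffer. Conversion was read on Caliper, and % inhibition = (max − conversion)/(max − min) × 100. IC₅₀ was averaged from at least two experiments.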

Assay [4] has as its target Epidermal growth factor receptor (Homo sapiens, UniProt P00533). Nature of the assay: Inhibition of EGFR (unknown origin) using FAM-labeled peptide as substrate preincubated for 10 mins followed by addition of substrate by mobility shift assay.
Where [5] appears, read: Homo sapiens, A549, 72 h, read-out: IC50.
[6] abbreviates: Homo sapiens, PC-3, 72 h, read-out: IC50.
[7] abbreviates: Homo sapiens, MCF7, 72 h, read-out: IC50.

Epidermal growth factor receptor, sequence (P00533 whole entry): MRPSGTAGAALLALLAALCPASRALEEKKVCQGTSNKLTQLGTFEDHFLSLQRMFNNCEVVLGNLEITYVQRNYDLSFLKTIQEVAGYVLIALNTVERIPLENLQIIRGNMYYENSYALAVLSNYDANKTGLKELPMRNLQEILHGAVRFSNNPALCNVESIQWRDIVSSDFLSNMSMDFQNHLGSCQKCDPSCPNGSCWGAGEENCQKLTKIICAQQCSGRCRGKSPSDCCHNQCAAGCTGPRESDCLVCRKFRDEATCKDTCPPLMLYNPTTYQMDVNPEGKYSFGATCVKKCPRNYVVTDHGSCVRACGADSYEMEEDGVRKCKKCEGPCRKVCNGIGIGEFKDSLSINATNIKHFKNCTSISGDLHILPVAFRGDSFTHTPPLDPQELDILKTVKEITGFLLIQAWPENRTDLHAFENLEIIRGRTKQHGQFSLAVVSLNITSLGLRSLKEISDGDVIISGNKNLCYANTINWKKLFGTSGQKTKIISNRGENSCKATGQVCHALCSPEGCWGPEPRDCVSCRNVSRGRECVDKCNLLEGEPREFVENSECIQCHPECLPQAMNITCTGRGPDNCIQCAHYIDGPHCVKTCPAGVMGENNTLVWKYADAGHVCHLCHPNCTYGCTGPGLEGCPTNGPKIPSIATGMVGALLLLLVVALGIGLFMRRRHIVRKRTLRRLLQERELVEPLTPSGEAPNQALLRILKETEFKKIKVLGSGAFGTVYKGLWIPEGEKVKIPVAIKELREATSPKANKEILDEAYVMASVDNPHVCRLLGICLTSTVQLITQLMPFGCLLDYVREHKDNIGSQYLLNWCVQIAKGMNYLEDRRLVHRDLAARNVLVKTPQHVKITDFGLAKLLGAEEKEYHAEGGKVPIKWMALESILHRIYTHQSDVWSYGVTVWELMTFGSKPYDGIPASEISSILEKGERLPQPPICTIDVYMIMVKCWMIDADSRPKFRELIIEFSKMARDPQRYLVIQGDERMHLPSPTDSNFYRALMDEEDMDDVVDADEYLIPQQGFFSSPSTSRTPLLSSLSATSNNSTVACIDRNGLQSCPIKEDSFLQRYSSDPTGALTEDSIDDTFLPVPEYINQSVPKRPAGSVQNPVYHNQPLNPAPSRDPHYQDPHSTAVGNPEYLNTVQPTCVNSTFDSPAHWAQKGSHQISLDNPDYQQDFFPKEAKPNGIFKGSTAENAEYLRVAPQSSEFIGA
Vascular endothelial growth factor receptor 2, sequence (P35968 whole entry): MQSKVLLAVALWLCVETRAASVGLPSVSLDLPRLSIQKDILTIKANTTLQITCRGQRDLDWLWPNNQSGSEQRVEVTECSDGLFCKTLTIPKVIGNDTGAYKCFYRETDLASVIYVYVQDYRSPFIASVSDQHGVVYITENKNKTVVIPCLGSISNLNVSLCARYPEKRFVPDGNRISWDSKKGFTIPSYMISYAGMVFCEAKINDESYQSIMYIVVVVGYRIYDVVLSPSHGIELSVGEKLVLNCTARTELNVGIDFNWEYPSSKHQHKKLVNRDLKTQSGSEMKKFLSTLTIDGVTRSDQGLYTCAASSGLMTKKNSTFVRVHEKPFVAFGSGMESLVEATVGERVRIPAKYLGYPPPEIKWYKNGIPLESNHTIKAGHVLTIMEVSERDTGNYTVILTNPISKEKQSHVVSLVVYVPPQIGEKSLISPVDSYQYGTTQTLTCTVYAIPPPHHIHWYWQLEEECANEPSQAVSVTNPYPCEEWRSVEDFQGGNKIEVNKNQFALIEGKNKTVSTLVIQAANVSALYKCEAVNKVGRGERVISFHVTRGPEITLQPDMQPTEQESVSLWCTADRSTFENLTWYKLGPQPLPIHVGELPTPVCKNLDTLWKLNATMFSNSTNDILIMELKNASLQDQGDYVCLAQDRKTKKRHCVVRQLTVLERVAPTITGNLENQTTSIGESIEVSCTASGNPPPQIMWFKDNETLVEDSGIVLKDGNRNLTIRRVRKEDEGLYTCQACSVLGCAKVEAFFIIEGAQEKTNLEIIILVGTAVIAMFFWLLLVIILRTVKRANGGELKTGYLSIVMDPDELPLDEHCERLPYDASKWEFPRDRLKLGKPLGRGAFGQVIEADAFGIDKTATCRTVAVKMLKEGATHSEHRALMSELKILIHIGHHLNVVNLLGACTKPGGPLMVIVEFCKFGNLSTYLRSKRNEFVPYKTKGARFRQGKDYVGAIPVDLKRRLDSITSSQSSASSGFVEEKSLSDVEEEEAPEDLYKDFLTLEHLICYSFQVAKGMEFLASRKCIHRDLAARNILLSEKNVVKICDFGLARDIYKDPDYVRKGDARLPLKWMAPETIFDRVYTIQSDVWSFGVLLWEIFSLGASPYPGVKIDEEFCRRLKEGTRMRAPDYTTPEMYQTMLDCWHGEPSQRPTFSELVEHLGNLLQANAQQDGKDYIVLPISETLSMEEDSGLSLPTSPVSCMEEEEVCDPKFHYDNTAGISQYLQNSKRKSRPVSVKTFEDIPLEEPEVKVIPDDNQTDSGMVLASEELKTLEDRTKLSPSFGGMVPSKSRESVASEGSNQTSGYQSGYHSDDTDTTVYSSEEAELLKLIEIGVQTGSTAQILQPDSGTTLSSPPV

What is called IC50 is the concentration at which inhibition is half-maximal. Consider `COc1ccc(/C=C/C(=O)Nc2cc3c(Nc4ccc(F)c(Cl)c4)ncnc3cc2OC)c(OC)c1`, for which the figures for the IC50 (with A549 (setting [5]); in assay [1] (setting [6]); in the assay on MCF7 (setting [7])) were 33.2 µM, 38.5 µM and 36.6 µM, respectively.

For the compound `COc1cc(/C=C/C(=O)Nc2cc3c(Nc4ccc(F)c(Cl)c4)ncnc3cc2O[C@H]2CCOC2)cc(OC)c1O`, the half-maximal inhibitory concentration (IC50) with HeLa is 27.4 µM; with A549 (setting [5]), 26.9 µM; in assay [1] (setting [6]), 26.5 µM; with MCF7 (setting [7]), 30.5 µM.

Turning to `COc1cc(/C=C/C(=O)Nc2cc3c(Nc4ccc(F)c(Cl)c4)ncnc3cc2O[C@H]2CCOC2)cc(OC)c1OC`, the IC50 in the assay with HeLa is 24.5 µM; with A549 (setting [5]) it was 4.15 µM; in assay [1] (setting [6]) it was 20.5 µM; with MCF7 (setting [7]) it was 28.4 µM.

Regarding `O=C(/C=C/c1ccc(F)cc1Cl)Nc1cc2c(Nc3ccc(F)c(Cl)c3)ncnc2cc1O[C@H]1CCOC1`, the IC50 in the assay on HeLa turned out to be 37.5 µM; with A549 (setting [5]), 5.19 µM; in assay [1] (setting [6]), 7.15 µM; in the assay with MCF7 (setting [7]), 26.2 µM.

Take `O=C(/C=C/c1ccccc1[N+](=O)[O-])Nc1cc2c(Nc3ccc(F)c(Cl)c3)ncnc2cc1O[C@H]1CCOC1`: the IC50 in the assay on HeLa was 29.6 µM; in the assay on A549 (setting [5]), 8.82 µM; in assay [1] (setting [6]), 7.76 µM; in the assay with MCF7 (setting [7]), 28.4 µM.

On to `COc1ccc(/C=C/C(=O)Nc2cc3c(Nc4ccc(F)c(Cl)c4)ncnc3cc2OC)cc1`, for which the IC50 result (with A549 (a549); in assay [1] (pc-3); in the assay with MCF7 (mcf7)) was “Not Active” throughout.

With `COc1cc2ncnc(Nc3ccc(F)c(Cl)c3)c2cc1NC(=O)/C=C/c1cc(OC)c(OC)c(OC)c1`, the IC50 entry in the assay on A549 (a549) is “Not Active”; in assay [1] (setting [6]), 38.2 µM; in the assay with MCF7 (mcf7) it was “Not Active”.

Take `CN(C)C/C=C/C(=O)Nc1cc2c(Nc3ccc(F)c(Cl)c3)ncnc2cc1O[C@H]1CCOC1` [AFATINIB]: the IC50 in the assay with HeLa was 6.81 µM; in the assay on A549 (setting [5]), 0.05 µM; in assay [2], 0.0005 µM; in assay [1] (setting [6]) it was 4.1 µM; in the assay on MCF7 (setting [7]) it was 5.83 µM.

Regarding `O=C(/C=C/c1ccc([N+](=O)[O-])cc1)Nc1cc2c(Nc3ccc(F)c(Cl)c3)ncnc2cc1O[C@H]1CCOC1`, the IC50 amounted to 27.4 µM in the assay with HeLa, 12 µM with A549 (setting [5]), 22.8 µM in assay [1] (setting [6]) and 26.7 µM in the assay on MCF7 (setting [7]).

Consider `O=C(/C=C/c1ccc(Br)cc1)Nc1cc2c(Nc3ccc(F)c(Cl)c3)ncnc2cc1O[C@H]1CCOC1`, for which the IC50 with HeLa amounted to 27.4 µM; in the assay on A549 (setting [5]), 35.3 µM; in assay [1] (setting [6]), 28.2 µM; in the assay with MCF7 (setting [7]) it was 32.4 µM.

Regarding `COc1ccc(OC)c(/C=C/C(=O)Nc2cc3c(Nc4ccc(F)c(Cl)c4)ncnc3cc2O[C@H]2CCOC2)c1`, the IC50 with HeLa is 26.8 µM; with A549 (setting [5]), 7.3 µM; in assay [1] (setting [6]), 8.73 µM; in the assay with MCF7 (setting [7]), 36.3 µM.

As to `COc1cc2ncnc(Nc3ccc(F)c(Cl)c3)c2cc1NC(=O)/C=C/c1ccc(C#N)cc1`, the IC50 entry (with A549 (a549); in assay [1] (pc-3); in the assay with MCF7 (mcf7)) was “Not Active” each time.

For the compound `COc1ccc(/C=C/C(=O)Nc2cc3c(Nc4ccc(F)c(Cl)c4)ncnc3cc2O[C@H]2CCOC2)c(OC)c1`, the IC50 with HeLa stood at 26.4 µM; in the assay with A549 (setting [5]), 9.35 µM; in assay [1] (setting [6]), 2.76 µM; in the assay with MCF7 (setting [7]) it was 28.6 µM.

In the case of `N#Cc1ccc(/C=C/C(=O)Nc2cc3c(Nc4ccc(F)c(Cl)c4)ncnc3cc2O[C@H]2CCOC2)cc1`, the IC50 result is “Not Active” with A549 (a549), 36.6 µM in assay [1] (setting [6]) and 9.83 µM in the assay with MCF7 (setting [7]).

As for `COc1ccc(/C=C/C(=O)Nc2cc3c(Nc4ccc(F)c(Cl)c4)ncnc3cc2O[C@H]2CCOC2)cc1`, the IC50 in assay [3] is 0.886 µM; in the assay on HeLa, 34.6 µM; with A549 (setting [5]), 3.05 µM; in assay [1] (setting [6]) it was 2.24 µM; in the assay with MCF7 (setting [7]), 5.07 µM; in assay [4], 0.0091 µM.

With `O=C(/C=C/c1cccc(Cl)c1Cl)Nc1cc2c(Nc3ccc(F)c(Cl)c3)ncnc2cc1O[C@H]1CCOC1`, the IC50 was found to be 30.5 µM in the assay on HeLa, 23.2 µM in the assay on A549 (setting [5]), 27.5 µM in assay [1] (setting [6]) and 30.1 µM with MCF7 (setting [7]).

`COc1cc2ncnc(Nc3ccc(F)c(Cl)c3)c2cc1NC(=O)/C=C/c1ccccc1[N+](=O)[O-]`: the IC50 amounted to 33.2 µM with A549 (setting [5]), 14.3 µM in assay [1] (setting [6]) and 36.5 µM in the assay with MCF7 (setting [7]).

For `COc1cc2ncnc(Nc3ccc(F)c(Cl)c3)c2cc1NC(=O)/C=C/c1ccc(F)cc1Cl`, the IC50 result is “Not Active” in the assay with A549 (a549), 32.7 µM in assay [1] (setting [6]) and “Not Active” in the assay with MCF7 (mcf7).

As for `COc1ccc(OC)c(/C=C/C(=O)Nc2cc3c(Nc4ccc(F)c(Cl)c4)ncnc3cc2OC)c1`, the IC50 amounted to 11.2 µM in the assay on A549 (setting [5]), 28.6 µM in assay [1] (setting [6]) and 34.2 µM with MCF7 (setting [7]).

`COc1cc(/C=C/C(=O)Nc2cc3c(Nc4ccc(F)c(Cl)c4)ncnc3cc2O[C@H]2CCOC2)cc(OC)c1`: the IC50 in the assay on HeLa is 34.2 µM; in the assay with A549 (setting [5]), 10.8 µM; in assay [1] (setting [6]), 25.6 µM; with MCF7 (setting [7]), 30.3 µM.

Regarding `COc1cc(/C=C/C(=O)Nc2cc3c(Nc4ccc(F)c(Cl)c4)ncnc3cc2OC)cc(OC)c1`, the figures for the IC50 entry (in the assay with A549 (a549); in assay [1] (pc-3); in the assay with MCF7 (setting [7])) were “Not Active”, “Not Active” and 38.5 µM, respectively.

On to `O=C(/C=C/c1cc(Br)c(O)c(Br)c1)Nc1cc2c(Nc3ccc(F)c(Cl)c3)ncnc2cc1O[C@H]1CCOC1`, for which the IC50 came out at 27.7 µM with HeLa, 28.8 µM in the assay with A549 (setting [5]), 25.5 µM in assay [1] (setting [6]) and 30.6 µM in the assay with MCF7 (setting [7]).

As for `COc1ccc(/C=C/C(=O)Nc2cc3c(Nc4ccc(F)c(Cl)c4)ncnc3cc2O[C@H]2CCOC2)c(OC)c1OC`, the half-inhibitory concentration (IC50) in assay [3] was 0.478 µM; in the assay with HeLa, 4.83 µM; in the assay on A549 (setting [5]), 0.07 µM; in assay [1] (setting [6]) it was 7.67 µM; with MCF7 (setting [7]), 4.65 µM; in assay [4], 0.0036 µM.
